Where “and” joins values, the source holds several entries; their conditions need not be identical. Identical values can stand only once.
What was measured:
h15-LOX-1 = biological target: T1, h15-LOX-1 (Homo sapiens, UniProt P16050); assay: Product analysis of h15-LOX-1 reactions; assay type: biochemical
T1 sequence (P16050 1-662): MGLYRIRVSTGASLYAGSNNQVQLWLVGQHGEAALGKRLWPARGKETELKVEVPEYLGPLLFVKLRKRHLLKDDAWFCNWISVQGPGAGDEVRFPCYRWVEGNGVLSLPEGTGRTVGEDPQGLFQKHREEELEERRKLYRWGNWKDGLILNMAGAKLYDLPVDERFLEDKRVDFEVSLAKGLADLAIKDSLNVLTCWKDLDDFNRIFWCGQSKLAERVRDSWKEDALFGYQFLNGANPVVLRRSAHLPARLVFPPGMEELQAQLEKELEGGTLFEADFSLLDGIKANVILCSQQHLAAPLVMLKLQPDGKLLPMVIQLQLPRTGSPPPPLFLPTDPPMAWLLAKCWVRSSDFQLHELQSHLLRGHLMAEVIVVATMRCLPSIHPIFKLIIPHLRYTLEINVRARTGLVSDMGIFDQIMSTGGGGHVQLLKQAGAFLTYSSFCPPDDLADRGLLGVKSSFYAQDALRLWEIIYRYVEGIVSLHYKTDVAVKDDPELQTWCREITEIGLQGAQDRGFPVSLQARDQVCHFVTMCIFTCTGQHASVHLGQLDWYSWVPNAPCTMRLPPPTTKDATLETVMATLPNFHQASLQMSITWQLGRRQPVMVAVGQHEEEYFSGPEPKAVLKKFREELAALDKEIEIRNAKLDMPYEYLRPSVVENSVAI
How it was run: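 h15-LOX-1 (0.125 μM, pH 7.5) or h12-LOX (0.300 μM, pH 8.0) was reacted in 25 mM HEPES at room temperature under ambient O2. Substrates were 10 μM DHA for 1 min (monitored at 234 nm) or 1 μM 14S-HpDHA for 20 min (h15-LOX-1) or 1 h (h12-LOX) (monitored at 270 nm). Reactions were quenched with acetic acid, spiked with d5-maresin-1, extracted into DCM and background-subtracted against a no-enzyme control. Split samples were run with or without trimethyl phosphite reduction. Products were identified by C18 LC-MS/MS (qTOF), N = 3.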

h12-LOX = biological target: T2, h12-LOX (Homo sapiens, UniProt P18054); assay: Steady-state kinetics of h12-LOX
T2 sequence (P18054 1-663): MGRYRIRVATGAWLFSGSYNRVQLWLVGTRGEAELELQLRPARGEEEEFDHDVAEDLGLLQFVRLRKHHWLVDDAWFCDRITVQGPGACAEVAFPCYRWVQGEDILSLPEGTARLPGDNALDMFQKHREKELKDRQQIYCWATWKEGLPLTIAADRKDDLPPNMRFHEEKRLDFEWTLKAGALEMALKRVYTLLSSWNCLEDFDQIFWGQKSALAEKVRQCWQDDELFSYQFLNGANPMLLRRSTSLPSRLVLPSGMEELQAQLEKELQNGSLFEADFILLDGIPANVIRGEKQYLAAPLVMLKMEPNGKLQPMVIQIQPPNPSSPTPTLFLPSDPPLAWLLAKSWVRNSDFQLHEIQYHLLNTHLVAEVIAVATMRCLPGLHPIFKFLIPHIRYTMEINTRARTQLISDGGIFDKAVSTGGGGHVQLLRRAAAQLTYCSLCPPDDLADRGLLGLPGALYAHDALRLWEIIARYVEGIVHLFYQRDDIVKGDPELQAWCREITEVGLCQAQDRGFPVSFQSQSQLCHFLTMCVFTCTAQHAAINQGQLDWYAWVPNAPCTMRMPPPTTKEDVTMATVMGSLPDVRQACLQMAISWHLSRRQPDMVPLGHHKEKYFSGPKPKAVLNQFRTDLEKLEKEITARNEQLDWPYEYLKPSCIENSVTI

human platelets = assay: Collagen-stimulated platelet aggregation; assay type: cell-based; settings: ≥1 μM, 10 min incubation, collagen 0.25 μg/mL
How it was run: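 Washed human platelets were isolated by serial centrifugation and resuspended in Tyrode's buffer at 3 × 10^8/mL. They were preincubated with test compound (1–10 μM) for 10 min at 37 °C, then stimulated with 0.25 μg/mL collagen while stirring at 1100 rpm. Maximum aggregation was read as the light-transmittance change, mean ± SEM of 3–5 independent experiments. Comparison versus vehicle used one-way ANOVA with Dunnett's test.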

[1] = h15-LOX-1 + 1 μM 14S-HpDHA, 20 min, pH 7.5, ambient O2
[2] = h12-LOX + substrate, 25 mM HEPES pH 8.0, RT

## CC/C=C\C/C=C\C[C@@H](/C=C/C=C\C/C=C\C/C=C\CCC(=O)O)OO [14S-HpDHA, 14S-hydroperoxy-4Z,7Z,10Z,12E,16Z,19Z-docosahexaenoic acid]
h15-LOX-1; [1]
  product profile: 7S,14S-EZE-diHpDHA: 29% and 29 ± 6%
  product profile: 13S,14S-epoxy-DHA (detected as 7S/R,14S-EEE-diHDHA): 71% and 71 ± 6%
  product profile: 14S,20-diHpDHA: <1.0%
h15-LOX-1; h15-LOX-1 + 14S-HpDHA, Figure S3
  loss in 7S,14S-EZE-diHpDHA production at increased pH: 7 fold
h12-LOX; h12-LOX + 14S-HpDHA
  fold difference of 13S,14S-epoxy-DHA biosynthetic flux: 1.0
h12-LOX; h12-LOX + 14S-HpDHA, B.F. = kcat/KM * % product
  13S,14S-epoxy-DHA biosynthetic flux: 0.0018
h12-LOX; [2]
  Km: 88 ± 16 µM
  kcat: 0.22 ± 0.02 s⁻¹
h12-LOX; h12-LOX, 14S-HpDHA relative to DHA
  reduction of kcat: 60 fold
h12-LOX; h12-LOX, kcat/KM of enzyme with DHA set to 1 (Table 5)
  fold difference of kcat/KM: −5880
Human platelets
  reduction in aggregation compared to vehicle control: > 90%

Reference: PMC7729281 (Biochemistry, 2020)
